≈ marks a conversion by molar mass, not a printed value. Calls of active or inactive are those of the source. The rule behind the calls is not given here.
Experiments:
[1] = target: T1, Serine/threonine-protein kinase Chk1 (Homo sapiens, UniProt O14757); assay: Inhibition of full-length Chk1 in HeLa S3 cells assessed as phosphorylation at Ser345 after 4 hrs; assay type: cell-based
T1 sequence (O14757 whole entry): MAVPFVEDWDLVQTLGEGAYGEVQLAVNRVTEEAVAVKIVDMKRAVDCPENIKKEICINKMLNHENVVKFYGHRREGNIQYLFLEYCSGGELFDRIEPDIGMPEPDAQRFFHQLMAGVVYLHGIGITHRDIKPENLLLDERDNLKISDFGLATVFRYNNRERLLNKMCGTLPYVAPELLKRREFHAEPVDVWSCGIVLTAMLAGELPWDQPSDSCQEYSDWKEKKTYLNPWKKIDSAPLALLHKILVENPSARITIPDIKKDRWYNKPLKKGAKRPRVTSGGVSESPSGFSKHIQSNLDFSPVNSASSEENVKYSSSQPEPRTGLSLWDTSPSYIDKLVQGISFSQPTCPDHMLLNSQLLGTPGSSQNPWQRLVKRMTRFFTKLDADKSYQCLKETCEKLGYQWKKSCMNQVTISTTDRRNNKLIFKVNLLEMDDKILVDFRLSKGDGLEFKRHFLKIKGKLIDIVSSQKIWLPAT
Method in brief: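 HeLa S3 cells exposed to 1 µM gemcitabine together with test compound for 4 hr; read-out is Ser345-phosphorylated Chk1.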

[2] = Clearance in Sprague-Dawley rat at 2.5 mg/kg, iv and 5 mg/kg, po; assay type: ADME, organism-based; conditions: in vivo
[3] = Oral bioavailability in Sprague-Dawley rat at 5 mg/kg; assay type: ADME, organism-based; conditions: in vivo
[4] = target: Serine/threonine-protein kinase mTOR (Homo sapiens, UniProt P42345); assay: Inhibition of mTOR (unknown origin)
[5] = Volume of distribution at steady state in Sprague-Dawley rat at 2.5 mg/kg, iv and 5 mg/kg, po; assay type: ADME, organism-based; conditions: in vivo, read-out: Vdss
[6] = target: Serine/threonine-protein kinase ATR (Homo sapiens, UniProt Q13535); assay: Inhibition of human ATR using ATP substrate measured after 3 hrs
Sequence of Serine/threonine-protein kinase ATR (Q13535 whole entry, canonical isoform): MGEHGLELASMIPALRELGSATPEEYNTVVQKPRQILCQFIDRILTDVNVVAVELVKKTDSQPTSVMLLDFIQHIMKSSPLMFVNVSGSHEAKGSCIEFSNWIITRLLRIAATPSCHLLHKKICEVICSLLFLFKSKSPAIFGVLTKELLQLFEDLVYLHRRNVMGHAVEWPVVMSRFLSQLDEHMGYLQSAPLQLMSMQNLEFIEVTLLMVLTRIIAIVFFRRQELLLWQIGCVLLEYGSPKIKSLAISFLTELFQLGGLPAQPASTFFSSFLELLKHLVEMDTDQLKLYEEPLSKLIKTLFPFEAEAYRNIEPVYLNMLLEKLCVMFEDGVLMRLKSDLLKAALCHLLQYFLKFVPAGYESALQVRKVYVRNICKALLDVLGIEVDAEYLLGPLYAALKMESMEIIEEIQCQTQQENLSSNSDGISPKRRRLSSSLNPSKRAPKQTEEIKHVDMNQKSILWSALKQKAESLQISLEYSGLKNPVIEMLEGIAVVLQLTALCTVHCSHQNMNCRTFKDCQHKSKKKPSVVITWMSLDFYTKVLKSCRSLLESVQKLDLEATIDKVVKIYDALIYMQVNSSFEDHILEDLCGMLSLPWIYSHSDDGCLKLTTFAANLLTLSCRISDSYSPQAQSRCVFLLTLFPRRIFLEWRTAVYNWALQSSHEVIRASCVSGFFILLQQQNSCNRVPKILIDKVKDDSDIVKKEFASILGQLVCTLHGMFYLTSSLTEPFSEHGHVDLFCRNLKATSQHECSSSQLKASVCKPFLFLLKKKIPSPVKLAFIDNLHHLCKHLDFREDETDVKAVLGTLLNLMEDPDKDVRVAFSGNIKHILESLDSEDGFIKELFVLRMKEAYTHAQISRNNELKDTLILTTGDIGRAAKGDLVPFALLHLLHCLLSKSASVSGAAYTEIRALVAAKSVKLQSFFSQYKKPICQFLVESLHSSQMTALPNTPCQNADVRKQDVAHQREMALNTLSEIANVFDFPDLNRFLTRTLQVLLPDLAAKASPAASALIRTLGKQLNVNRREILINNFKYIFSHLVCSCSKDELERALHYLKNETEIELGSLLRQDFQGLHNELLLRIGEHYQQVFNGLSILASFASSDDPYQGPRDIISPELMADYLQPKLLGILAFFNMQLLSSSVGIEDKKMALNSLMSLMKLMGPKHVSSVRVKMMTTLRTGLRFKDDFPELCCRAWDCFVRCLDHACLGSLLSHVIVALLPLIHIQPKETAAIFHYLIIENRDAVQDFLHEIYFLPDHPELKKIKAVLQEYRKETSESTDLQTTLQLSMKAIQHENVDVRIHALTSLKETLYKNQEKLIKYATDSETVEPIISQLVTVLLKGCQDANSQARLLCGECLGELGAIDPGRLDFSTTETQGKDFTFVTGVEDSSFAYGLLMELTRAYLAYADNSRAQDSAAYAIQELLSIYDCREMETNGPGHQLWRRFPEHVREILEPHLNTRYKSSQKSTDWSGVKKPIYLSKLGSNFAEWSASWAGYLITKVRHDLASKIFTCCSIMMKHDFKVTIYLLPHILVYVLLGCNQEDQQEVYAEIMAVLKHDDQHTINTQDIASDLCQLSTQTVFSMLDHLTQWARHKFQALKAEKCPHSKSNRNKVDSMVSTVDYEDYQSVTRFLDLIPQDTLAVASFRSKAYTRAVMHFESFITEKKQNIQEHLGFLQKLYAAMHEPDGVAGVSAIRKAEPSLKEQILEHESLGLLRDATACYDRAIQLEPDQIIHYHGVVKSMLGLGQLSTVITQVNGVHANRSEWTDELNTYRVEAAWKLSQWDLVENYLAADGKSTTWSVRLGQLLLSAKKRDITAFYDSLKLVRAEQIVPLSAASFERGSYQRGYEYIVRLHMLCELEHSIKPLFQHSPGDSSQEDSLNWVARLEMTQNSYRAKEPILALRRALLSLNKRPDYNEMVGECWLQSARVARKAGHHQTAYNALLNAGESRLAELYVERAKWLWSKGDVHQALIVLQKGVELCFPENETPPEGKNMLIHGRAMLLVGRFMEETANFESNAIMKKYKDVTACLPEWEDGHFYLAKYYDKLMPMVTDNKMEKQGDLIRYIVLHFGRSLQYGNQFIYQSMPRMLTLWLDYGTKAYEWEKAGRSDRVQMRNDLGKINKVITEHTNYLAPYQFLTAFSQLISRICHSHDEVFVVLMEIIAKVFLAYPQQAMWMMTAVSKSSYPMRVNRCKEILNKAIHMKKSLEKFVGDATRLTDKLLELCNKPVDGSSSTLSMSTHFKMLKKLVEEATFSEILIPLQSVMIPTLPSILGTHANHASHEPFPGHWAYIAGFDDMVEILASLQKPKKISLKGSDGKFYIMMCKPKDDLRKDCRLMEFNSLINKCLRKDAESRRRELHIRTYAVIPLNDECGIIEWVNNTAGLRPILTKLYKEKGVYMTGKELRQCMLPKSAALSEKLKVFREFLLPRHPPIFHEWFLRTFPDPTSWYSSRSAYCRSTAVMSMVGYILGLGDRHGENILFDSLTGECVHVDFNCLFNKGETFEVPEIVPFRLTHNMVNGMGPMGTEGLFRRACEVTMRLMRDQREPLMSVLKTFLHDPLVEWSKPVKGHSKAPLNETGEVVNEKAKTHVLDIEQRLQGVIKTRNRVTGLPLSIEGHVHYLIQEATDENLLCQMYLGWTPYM

[7] = target: T2, Phosphatidylinositol 4,5-bisphosphate 3-kinase catalytic subunit alpha isoform (Homo sapiens, UniProt P42336); assay: Inhibition of PI3Kalpha (unknown origin)
T2 sequence (P42336 whole entry, canonical isoform): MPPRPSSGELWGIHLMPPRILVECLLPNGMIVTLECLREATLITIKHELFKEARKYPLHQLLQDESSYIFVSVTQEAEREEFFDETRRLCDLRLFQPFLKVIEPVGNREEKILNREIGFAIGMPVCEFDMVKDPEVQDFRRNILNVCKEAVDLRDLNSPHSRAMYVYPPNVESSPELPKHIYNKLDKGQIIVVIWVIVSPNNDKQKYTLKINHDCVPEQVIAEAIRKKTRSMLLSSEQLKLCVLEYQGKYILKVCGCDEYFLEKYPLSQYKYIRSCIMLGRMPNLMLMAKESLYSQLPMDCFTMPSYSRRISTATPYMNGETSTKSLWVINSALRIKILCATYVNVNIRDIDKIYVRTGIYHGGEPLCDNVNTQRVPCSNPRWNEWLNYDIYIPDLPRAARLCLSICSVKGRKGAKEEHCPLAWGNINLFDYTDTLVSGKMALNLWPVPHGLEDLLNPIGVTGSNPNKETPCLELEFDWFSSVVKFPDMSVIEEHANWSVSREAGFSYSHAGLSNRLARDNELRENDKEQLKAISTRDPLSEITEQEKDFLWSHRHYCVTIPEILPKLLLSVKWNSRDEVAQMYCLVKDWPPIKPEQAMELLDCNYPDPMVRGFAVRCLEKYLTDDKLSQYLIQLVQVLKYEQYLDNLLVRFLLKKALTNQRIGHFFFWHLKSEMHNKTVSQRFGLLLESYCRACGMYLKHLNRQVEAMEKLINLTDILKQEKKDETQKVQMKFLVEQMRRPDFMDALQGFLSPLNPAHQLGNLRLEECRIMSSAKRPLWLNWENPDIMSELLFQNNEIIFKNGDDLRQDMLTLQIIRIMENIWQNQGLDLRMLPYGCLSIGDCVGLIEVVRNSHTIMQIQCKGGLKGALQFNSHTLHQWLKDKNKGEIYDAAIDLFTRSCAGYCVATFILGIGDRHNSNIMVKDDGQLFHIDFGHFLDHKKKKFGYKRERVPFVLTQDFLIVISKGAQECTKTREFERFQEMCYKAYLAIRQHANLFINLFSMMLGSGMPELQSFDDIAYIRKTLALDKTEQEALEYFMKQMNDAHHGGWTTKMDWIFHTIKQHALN

[8] = Solubility of the compound in PBS buffer at pH 7 by shake flask equilibrium solubility assay
[9] = Apparent permeability from apical to basolateral side in human Caco2 cells at 10 uM and pH 7.4; conditions: Caco-2, pH 7.4
[10] = Apparent permeability from basolateral to apical side in human Caco2 cells at 10 uM and pH 7.4; conditions: Caco-2, pH 7.4
[11] = target: Voltage-gated inwardly rectifying potassium channel KCNH2 (Homo sapiens, UniProt Q12809); assay: Inhibition of human ERG channel by dofetilide binding assay
[12] = target: Cytochrome P450 3A4 (Homo sapiens, UniProt P08684); assay: Inhibition of CYP3A4 (unknown origin); assay type: ADME
[13] = target: T3, Cytochrome P450 2D6 (Homo sapiens, UniProt P10635); assay: Inhibition of CYP2D6 (unknown origin); assay type: ADME
T3 sequence (P10635 whole entry): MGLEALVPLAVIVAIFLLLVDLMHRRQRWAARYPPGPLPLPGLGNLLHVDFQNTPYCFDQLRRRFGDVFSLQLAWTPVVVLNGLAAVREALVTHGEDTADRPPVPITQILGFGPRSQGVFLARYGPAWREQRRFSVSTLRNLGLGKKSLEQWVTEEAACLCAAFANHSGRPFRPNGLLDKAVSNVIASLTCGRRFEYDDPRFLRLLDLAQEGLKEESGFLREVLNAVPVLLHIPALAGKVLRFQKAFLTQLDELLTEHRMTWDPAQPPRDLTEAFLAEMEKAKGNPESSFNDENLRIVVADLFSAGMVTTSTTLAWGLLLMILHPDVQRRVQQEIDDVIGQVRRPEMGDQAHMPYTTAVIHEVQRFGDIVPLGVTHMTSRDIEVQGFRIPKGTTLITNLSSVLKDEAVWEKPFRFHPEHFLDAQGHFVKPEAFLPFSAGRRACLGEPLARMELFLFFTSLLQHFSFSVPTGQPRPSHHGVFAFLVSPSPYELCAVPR

[14] = target: T4, Cytochrome P450 2C9 (Homo sapiens, UniProt P11712); assay: Inhibition of CYP2C9 (unknown origin); assay type: ADME
T4 sequence (P11712 whole entry): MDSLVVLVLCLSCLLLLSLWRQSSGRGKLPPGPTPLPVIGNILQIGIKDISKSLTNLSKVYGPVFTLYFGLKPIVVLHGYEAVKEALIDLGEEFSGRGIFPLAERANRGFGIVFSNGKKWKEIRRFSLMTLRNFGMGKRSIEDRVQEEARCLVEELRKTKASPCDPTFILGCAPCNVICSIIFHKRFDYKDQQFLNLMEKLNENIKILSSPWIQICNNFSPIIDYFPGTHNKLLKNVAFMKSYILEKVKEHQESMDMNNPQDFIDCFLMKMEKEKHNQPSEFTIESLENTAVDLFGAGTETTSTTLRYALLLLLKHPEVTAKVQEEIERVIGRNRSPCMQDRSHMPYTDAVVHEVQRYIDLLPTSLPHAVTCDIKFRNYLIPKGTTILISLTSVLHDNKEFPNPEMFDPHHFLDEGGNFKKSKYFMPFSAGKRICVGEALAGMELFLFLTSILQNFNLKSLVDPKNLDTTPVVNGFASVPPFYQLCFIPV

[15] = target: T5, Cytochrome P450 1A2 (Homo sapiens, UniProt P05177); assay: Inhibition of CYP1A2 (unknown origin); assay type: ADME
T5 sequence (P05177 whole entry): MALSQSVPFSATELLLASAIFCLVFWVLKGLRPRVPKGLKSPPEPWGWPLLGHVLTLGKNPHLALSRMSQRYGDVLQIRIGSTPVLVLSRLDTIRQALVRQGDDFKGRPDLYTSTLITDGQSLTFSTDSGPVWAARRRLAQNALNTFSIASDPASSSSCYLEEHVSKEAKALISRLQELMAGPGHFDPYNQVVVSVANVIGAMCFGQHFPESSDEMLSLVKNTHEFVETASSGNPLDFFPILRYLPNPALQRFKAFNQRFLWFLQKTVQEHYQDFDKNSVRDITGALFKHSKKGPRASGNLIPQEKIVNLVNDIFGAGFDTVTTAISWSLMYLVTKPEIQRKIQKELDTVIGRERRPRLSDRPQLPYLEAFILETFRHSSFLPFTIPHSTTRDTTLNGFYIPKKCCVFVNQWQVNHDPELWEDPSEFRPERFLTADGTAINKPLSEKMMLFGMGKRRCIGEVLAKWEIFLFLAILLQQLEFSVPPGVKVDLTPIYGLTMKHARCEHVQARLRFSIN

[16] = target: T6, Serine-protein kinase ATM (Homo sapiens, UniProt Q13315); assay: Inhibition of ATM (unknown origin)
[17] = target: T7, DNA-dependent protein kinase catalytic subunit (Homo sapiens, UniProt P78527); assay: Inhibition of DNAPK (unknown origin)
[18] = Growth inhibition of human HT144 cells after 72 hrs by Cell Titer Glow assay; assay type: functional, cell-based; conditions: HT-144, 72 h
Method in brief: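 Cell Titer Glo viability read-out after 72 hr continuous compound exposure.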

[19] = Half life in Sprague-Dawley rat at 2.5 mg/kg, iv and 2.5 mg/kg, po; conditions: in vivo
[20] = target: T6, Serine-protein kinase ATM; assay: Inhibition of ATM (unknown origin) at 2 uM
[21] = target: T7, DNA-dependent protein kinase catalytic subunit; assay: Inhibition of DNAPK (unknown origin) at 10 uM
[22] = target: T2, Phosphatidylinositol 4,5-bisphosphate 3-kinase catalytic subunit alpha isoform; assay: Inhibition of PI3Kalpha (unknown origin) at <8 uM
[23] = target: Phosphatidylinositol 4,5-bisphosphate 3-kinase catalytic subunit beta isoform (Homo sapiens) (UniProt P42338); assay: Inhibition of PI3Kbeta (unknown origin) at <8 uM
[24] = target: Phosphatidylinositol 4,5-bisphosphate 3-kinase catalytic subunit gamma isoform (Homo sapiens) (UniProt P48736); assay: Inhibition of PI3Kgamma (unknown origin) at <8 uM
[25] = target: T8, Phosphatidylinositol 4,5-bisphosphate 3-kinase catalytic subunit delta isoform (Homo sapiens) (UniProt O00329); assay: Inhibition of PI3Kdelta (unknown origin) at <8 uM
T8 sequence (whole entry): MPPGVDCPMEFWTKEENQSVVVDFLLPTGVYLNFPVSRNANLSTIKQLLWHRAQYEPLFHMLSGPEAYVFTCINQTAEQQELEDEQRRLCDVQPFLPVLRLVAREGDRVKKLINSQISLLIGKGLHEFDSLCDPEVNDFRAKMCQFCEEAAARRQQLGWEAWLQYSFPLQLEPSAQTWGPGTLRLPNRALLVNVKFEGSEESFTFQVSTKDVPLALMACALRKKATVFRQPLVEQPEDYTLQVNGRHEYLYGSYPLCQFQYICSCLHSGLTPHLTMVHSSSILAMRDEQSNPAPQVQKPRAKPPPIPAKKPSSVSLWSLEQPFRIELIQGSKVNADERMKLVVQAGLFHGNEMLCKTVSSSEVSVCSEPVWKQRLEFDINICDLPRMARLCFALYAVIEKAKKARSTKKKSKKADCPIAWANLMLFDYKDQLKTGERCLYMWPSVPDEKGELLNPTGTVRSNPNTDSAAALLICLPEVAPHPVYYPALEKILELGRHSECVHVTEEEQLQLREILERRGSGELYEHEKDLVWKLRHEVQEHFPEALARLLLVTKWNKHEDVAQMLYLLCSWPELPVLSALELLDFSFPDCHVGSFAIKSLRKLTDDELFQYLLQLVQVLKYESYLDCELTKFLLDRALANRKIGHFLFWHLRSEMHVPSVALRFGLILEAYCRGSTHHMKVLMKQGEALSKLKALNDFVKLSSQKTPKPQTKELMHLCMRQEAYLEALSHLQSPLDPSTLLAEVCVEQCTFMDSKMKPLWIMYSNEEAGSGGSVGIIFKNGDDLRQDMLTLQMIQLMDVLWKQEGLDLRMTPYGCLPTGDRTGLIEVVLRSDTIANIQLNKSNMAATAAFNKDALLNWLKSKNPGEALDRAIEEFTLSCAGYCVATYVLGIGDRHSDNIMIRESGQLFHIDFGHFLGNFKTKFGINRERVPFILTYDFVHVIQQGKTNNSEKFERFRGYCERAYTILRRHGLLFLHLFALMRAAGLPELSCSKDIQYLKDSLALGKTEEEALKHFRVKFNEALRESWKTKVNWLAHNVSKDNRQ

[26] = target: T3, Cytochrome P450 2D6; assay: Time dependent inhibition of CYP2D6 in human liver microsomes; assay type: ADME; conditions: TDE = time-dependent effect
[27] = target: T4, Cytochrome P450 2C9; assay: Time dependent inhibition of CYP2C9 in human liver microsomes; assay type: ADME; conditions: TDE = time-dependent effect
[28] = target: T5, Cytochrome P450 1A2; assay: Time dependent inhibition of CYP1A2 in human liver microsomes; assay type: ADME; conditions: TDE = time-dependent effect
[29] = Intrinsic clearance in mouse liver microsomes; assay type: ADME; conditions: read-out: CLH
Method in brief: (§1)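 Liver microsomes from mouse, rat or human; intrinsic clearance scaled to hepatic blood flow.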

[30] = Intrinsic clearance in rat liver microsomes; assay type: ADME; conditions: read-out: CLH; method in brief: as §1
[31] = Intrinsic clearance in human liver microsomes; assay type: ADME; conditions: read-out: CLH; method in brief: as §1

Structure (SMILES) | clearance [2] [mL/min/kg] | bioavailability [3] [%] | IC50 [6] [nM] | IC50 [7] [µM] | solubility thermodynamic [8] [µM] | Papp A→B at 10 µM [9] [×10⁻⁶ cm/s] | Papp B→A at 10 µM [10] [×10⁻⁶ cm/s] | further results
c1cc(-c2cc3nccn3c(N3CCOCC3)n2)c2cc[nH]c2c1 | – | – | 96 | > 10 | 56 (≈ 17.9 µg/mL) | – | – | –
C[C@@H]1COCCN1c1nc(-c2cccc3[nH]ccc23)cc2c1ncn2CS(C)(=O)=O | – | – | 1 | – | – | – | – | EC50 [1]: 570 nM
CS(=O)(=O)Cn1cnc2c(N3C4CCC3COC4)nc(-c3cnc(N)nc3)cc21 | – | – | 190 | – | – | – | – | –
C[C@@H]1COCCN1c1nc(-c2nncc3[nH]ccc23)cc2c1ncn2C | 34 | 7.5 | 0.5 | – | > 2400 | 3.6 | 38 | IC50 [11]: > 30 µM; IC50 [12]: > 24 µM; IC50 [13]: > 24 µM; IC50 [14]: > 24 µM; IC50 [15]: > 24 µM; IC50 [4]: > 13 µM; Vd [5]: 1.8 L/kg; IC50 [16]: 15 µM; IC50 [17]: > 25 µM; IC50 [18]: 350 nM; half-life [19]: 120 min
C[C@@H]1COCCN1c1nc(-c2cncc3[nH]ccc23)cc2c1ncn2[C@@H](C)S(C)(=O)=O | 114 | – | 0.2 | – | > 770 | 2 | 37 | IC50 [1]: 80 nM; inhibition [20]: inactive; inhibition [21]: inactive; inhibition [22]: inactive; inhibition [23]: inactive; inhibition [24]: inactive; inhibition [25]: inactive; IC50 [12]: > 40 µM; IC50 [13]: > 40 µM; IC50 [14]: > 40 µM; IC50 [15]: > 40 µM; inhibition (INH) [26]: tde; inhibition (INH) [27]: tde; inhibition (INH) [28]: tde; IC50 [4]: > 4.6 µM
C[C@@H]1COCCN1c1nc(-c2c(F)ncc3[nH]ccc23)cc2c1ncn2C | 20 | 66 | 0.1 | – | > 2300 | 38 | 38 | IC50 [1]: 96 nM; Vd [5]: 1.2 L/kg

More lines, main results first:

clearance [2] [mL/min/kg] | bioavailability [3] [%] | IC50 [6] [nM] | IC50 [7] [µM] | solubility thermodynamic [8] [µM] | Papp A→B at 10 µM [9] [×10⁻⁶ cm/s] | Papp B→A at 10 µM [10] [×10⁻⁶ cm/s] | Structure (SMILES) | further results
49 | 18 | – | – | – | – | – | C[C@@H]1COCCN1c1nc(-c2cncc3[nH]ccc23)cc2c1ncn2C | IC50 [1]: 84 nM; IC50 [4]: 7.5 µM; Vd [5]: 2.3 L/kg
– | – | 26 | > 10 | – | – | – | c1cc(-c2cc3c(ncn3CC3CC3)c(N3CCOCC3)n2)c2cc[nH]c2c1 | –
– | – | 39 | – | – | – | – | O=C(NC1CC1)c1cn2c(N3CCOCC3)nc(-c3cccc4[nH]ccc34)cc2n1 | –
14 | 96 | 5 | > 10 | 193 (≈ 79.4 µg/mL) | 14 | 58 | CS(=O)(=O)Cn1cnc2c(N3CCOCC3)nc(-c3cccc4[nH]ccc34)cc21 | EC50 [1]: 3300 nM; CLint scaled [29]: 31 mL/min/kg; CLint scaled [30]: 30 mL/min/kg; CLint scaled [31]: 6 mL/min/kg
– | – | 34 | – | – | – | – | CS(=O)(=O)Cn1cnc2c(N3C4CCC3COC4)nc(-c3cncc4[nH]ccc34)cc21 | –
– | – | 95 | > 10 | – | – | – | C[C@@H]1COCCN1c1nc(-c2cccc3[nH]ccc23)cc2nccn12 | –
– | – | 6 | – | – | – | – | C[C@@H]1COCCN1c1nc(-c2cnc(N)nc2)cc2c1ncn2CS(C)(=O)=O | –
